Assay results from ChEMBL document CHEMBL5058577, “EUbOPEN Chemogenomics Library 2 (Multiplex)” (2022).

Test system: Fibroblast
Assay: Multiplex assay against human fibroblast
Assay type: toxicity, cell-based
Procedure, shortened: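 Cells were classed with CellPathfinder machine-learning gating, first as Hoechst high-intensity objects or normal cells, then (normal cells) as healthy, pyknosed or fragmented nuclei, and finally (pyknosed cells) as mitotic or apoptotic. Staining of live cells at seeding used Hoechst33342, BioTracker Green Microtubule Cytoskeleton Dye, MitoTracker Red and Annexin V Alexa Fluor 680, with imaging on a CQ1 microscope at 37°C and 5% CO2 after compound addition. Tubulin, mitochondrial-mass and membrane-permeability phenotypes are per cents of healthy-nucleus cells.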

[1] = 12 h, 1 µM, compound concentration 1 uM, replicate 1
[2] = 12 h, 1 µM, compound concentration 1 uM, replicate 2
[3] = 12 h, 10 µM, compound concentration 10 uM, replicate 1
[4] = 12 h, 10 µM, compound concentration 10 uM, replicate 2
[5] = 24 h, 1 µM, compound concentration 1 uM, replicate 1
[6] = 24 h, 1 µM, compound concentration 1 uM, replicate 2
[7] = 24 h, 10 µM, compound concentration 10 uM, replicate 1
[8] = 24 h, 10 µM, compound concentration 10 uM, replicate 2
[9] = 48 h, 1 µM, compound concentration 1 uM, replicate 1
[10] = 48 h, 1 µM, compound concentration 1 uM, replicate 2
[11] = 48 h, 10 µM, compound concentration 10 uM, replicate 1
[12] = 48 h, 10 µM, compound concentration 10 uM, replicate 2

CCCCC1=NC2(CCCC2)C(=O)N1Cc1ccc(-c2ccccc2-c2nnn[nH]2)cc1 [IRBESARTAN]
Population Apoptotic (%) [1]: 40% | Population Fragmented Nuclei (%) [1]: 14% | Population Healthy Nuclei (%) [1]: 67% | Population Hoechst High Intensity Objects (%) [1]: 1% | Population Membrane Permeable-Phenotype (%) [1]: 0% | Population Mitochondria Different-Phenotype (%) [1]: 5% | Population Mitotic Cells (%) [1]: 59% | Population Normal (%) [1]: 98% | Population Pyknosed Nuclei (%) [1]: 17% | Population Tubulin-Different-Phenotype (%) [1]: 28% | Total Cell Count [1]: 159 | Population Apoptotic (%) [2]: 38% | Population Fragmented Nuclei (%) [2]: 24% | Population Healthy Nuclei (%) [2]: 55% | Population Hoechst High Intensity Objects (%) [2]: 3% | Population Membrane Permeable-Phenotype (%) [2]: 7% | Population Mitochondria Different-Phenotype (%) [2]: 2% | Population Mitotic Cells (%) [2]: 61% | Population Normal (%) [2]: 96% | Population Pyknosed Nuclei (%) [2]: 20% | Population Tubulin-Different-Phenotype (%) [2]: 43% | Total Cell Count [2]: 187 | Population Apoptotic (%) [3]: 60% | Population Fragmented Nuclei (%) [3]: 11% | Population Healthy Nuclei (%) [3]: 74% | Population Hoechst High Intensity Objects (%) [3]: 3% | Population Membrane Permeable-Phenotype (%) [3]: 3% | Population Mitochondria Different-Phenotype (%) [3]: 4% | Population Mitotic Cells (%) [3]: 40% | Population Normal (%) [3]: 96% | Population Pyknosed Nuclei (%) [3]: 13% | Population Tubulin-Different-Phenotype (%) [3]: 37% | Total Cell Count [3]: 151 | Population Apoptotic (%) [4]: 45% | Population Fragmented Nuclei (%) [4]: 32% | Population Healthy Nuclei (%) [4]: 48% | Population Hoechst High Intensity Objects (%) [4]: 7% | Population Membrane Permeable-Phenotype (%) [4]: 12% | Population Mitochondria Different-Phenotype (%) [4]: 3% | Population Mitotic Cells (%) [4]: 54% | Population Normal (%) [4]: 92% | Population Pyknosed Nuclei (%) [4]: 18% | Population Tubulin-Different-Phenotype (%) [4]: 53% | Total Cell Count [4]: 129 | Population Apoptotic (%) [5]: 47% | Population Fragmented Nuclei (%) [5]: 19% | Population Healthy Nuclei (%) [5]: 69% | Population Hoechst High Intensity Objects (%) [5]: 2% | Population Membrane Permeable-Phenotype (%) [5]: 1% | Population Mitochondria Different-Phenotype (%) [5]: 3% | Population Mitotic Cells (%) [5]: 52% | Population Normal (%) [5]: 97% | Population Pyknosed Nuclei (%) [5]: 10% | Population Tubulin-Different-Phenotype (%) [5]: 22% | Total Cell Count [5]: 170 | Population Apoptotic (%) [6]: 31% | Population Fragmented Nuclei (%) [6]: 25% | Population Healthy Nuclei (%) [6]: 57% | Population Hoechst High Intensity Objects (%) [6]: 3% | Population Mitochondria Different-Phenotype (%) [6]: 0% | Population Mitotic Cells (%) [6]: 68% | Population Normal (%) [6]: 96% | Population Pyknosed Nuclei (%) [6]: 16% | Population Tubulin-Different-Phenotype (%) [6]: 40% | Total Cell Count [6]: 183 | Population Apoptotic (%) [7]: 56% | Population Fragmented Nuclei (%) [7]: 9% | Population Healthy Nuclei (%) [7]: 74% | Population Hoechst High Intensity Objects (%) [7]: 1% | Population Membrane Permeable-Phenotype (%) [7]: 3% | Population Mitochondria Different-Phenotype (%) [7]: 7% | Population Mitotic Cells (%) [7]: 44% | Population Normal (%) [7]: 98% | Population Pyknosed Nuclei (%) [7]: 16% | Population Tubulin-Different-Phenotype (%) [7]: 37% | Total Cell Count [7]: 155 | Population Apoptotic (%) [8]: 45% | Population Fragmented Nuclei (%) [8]: 36% | Population Healthy Nuclei (%) [8]: 47% | Population Hoechst High Intensity Objects (%) [8]: 2% | Population Membrane Permeable-Phenotype (%) [8]: 8% | Population Mitochondria Different-Phenotype (%) [8]: 5% | Population Mitotic Cells (%) [8]: 55% | Population Normal (%) [8]: 97% | Population Tubulin-Different-Phenotype (%) [8]: 60% | Total Cell Count [8]: 125 | Population Apoptotic (%) [9]: 60% | Population Fragmented Nuclei (%) [9]: 21% | Population Healthy Nuclei (%) [9]: 69% | Population Hoechst High Intensity Objects (%) [9]: 3% | Population Membrane Permeable-Phenotype (%) [9]: 0% | Population Mitochondria Different-Phenotype (%) [9]: 4% | Population Mitotic Cells (%) [9]: 40% | Population Normal (%) [9]: 96% | Population Pyknosed Nuclei (%) [9]: 8% | Population Tubulin-Different-Phenotype (%) [9]: 31% | Total Cell Count [9]: 173 | Population Apoptotic (%) [10]: 55% | Population Fragmented Nuclei (%) [10]: 31% | Population Healthy Nuclei (%) [10]: 58% | Population Hoechst High Intensity Objects (%) [10]: 2% | Population Membrane Permeable-Phenotype (%) [10]: 2% | Population Mitochondria Different-Phenotype (%) [10]: 1% | Population Mitotic Cells (%) [10]: 44% | Population Normal (%) [10]: 97% | Population Pyknosed Nuclei (%) [10]: 10% | Population Tubulin-Different-Phenotype (%) [10]: 39% | Total Cell Count [10]: 178 | Population Apoptotic (%) [11]: 61% | Population Fragmented Nuclei (%) [11]: 14% | Population Healthy Nuclei (%) [11]: 66% | Population Hoechst High Intensity Objects (%) [11]: 2% | Population Membrane Permeable-Phenotype (%) [11]: 1% | Population Mitochondria Different-Phenotype (%) [11]: 5% | Population Mitotic Cells (%) [11]: 38% | Population Normal (%) [11]: 97% | Population Pyknosed Nuclei (%) [11]: 18% | Population Tubulin-Different-Phenotype (%) [11]: 38% | Total Cell Count [11]: 141 | Population Apoptotic (%) [12]: 37% | Population Fragmented Nuclei (%) [12]: 37% | Population Healthy Nuclei (%) [12]: 48% | Population Hoechst High Intensity Objects (%) [12]: 0% | Population Membrane Permeable-Phenotype (%) [12]: 3% | Population Mitochondria Different-Phenotype (%) [12]: 1% | Population Mitotic Cells (%) [12]: 62% | Population Normal (%) [12]: 99% | Population Pyknosed Nuclei (%) [12]: 13% | Population Tubulin-Different-Phenotype (%) [12]: 58% | Total Cell Count [12]: 117
